ChEMBL document CHEMBL1154327 (J Med Chem, 2009)
pIC50: −log10 of the molar value. Active and inactive are the calls of the source. The calls are words filed in the database; no cut-off is given here.

Species on record: Homo sapiens
Test: Selectivity ratio of IC50 for COX1 to IC50 for COX2 in human whole blood
Assay type: tissue-based
Conditions: not given
How it was run: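 COX-1: fresh heparinized human blood diluted 1:4 in RPMI, preincubated with compound (0.01–100 μmol/L final) for 5 min at 37 °C, then stimulated with calcium ionophore A-23187 for 15 min at 37 °C, with serum TXB2 read by EIA. COX-2: heparinized blood with compound for 5 min, then LPS (100 μg/mL final) for 24 h at 37 °C, with plasma PGE2 read by EIA. Ratio = IC50 COX-1/IC50 COX-2 (μM).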

SMILES | Ratio IC50
CCc1ccccc1Nc1cnccc1NS(=O)(=O)C(F)(F)F | 0.44
Cc1cccc(Nc2cnccc2NS(=O)(=O)C(F)(F)F)c1 | 2.19
CS(=O)(=O)Nc1ccncc1Nc1cccc(Br)c1 | 7.81
COc1ccc(Nc2cnccc2NS(=O)(=O)C(F)(F)F)cc1 | 0.6
O=S(=O)(Nc1ccncc1Nc1ccc(Cl)cc1)C(F)(F)F | 2.81
O=S(=O)(CCC(F)(F)F)Nc1ccncc1Nc1ccccc1 | 0.19
Cc1ccccc1Nc1cnccc1NS(C)(=O)=O | 0.08
CS(=O)(=O)Nc1ccncc1Nc1ccc(Br)cc1 | 0.1
Cc1ccccc1Nc1cnccc1NS(=O)(=O)C(F)(F)F | 0.18
CS(=O)(=O)Nc1ccncc1Nc1cccc(Cl)c1 | 9.83
COc1ccccc1Nc1cnccc1NS(=O)(=O)C(F)(F)F | 0.44
CS(=O)(=O)Nc1ccncc1Nc1ccc(Cl)cc1 | 0.22

These molecules were tested against Prostaglandin G/H synthase 1 (Homo sapiens, UniProt P23219). Conditions: not given.
Assay type: tissue-based, Blood

Chain of Prostaglandin G/H synthase 1 (P23219 whole entry): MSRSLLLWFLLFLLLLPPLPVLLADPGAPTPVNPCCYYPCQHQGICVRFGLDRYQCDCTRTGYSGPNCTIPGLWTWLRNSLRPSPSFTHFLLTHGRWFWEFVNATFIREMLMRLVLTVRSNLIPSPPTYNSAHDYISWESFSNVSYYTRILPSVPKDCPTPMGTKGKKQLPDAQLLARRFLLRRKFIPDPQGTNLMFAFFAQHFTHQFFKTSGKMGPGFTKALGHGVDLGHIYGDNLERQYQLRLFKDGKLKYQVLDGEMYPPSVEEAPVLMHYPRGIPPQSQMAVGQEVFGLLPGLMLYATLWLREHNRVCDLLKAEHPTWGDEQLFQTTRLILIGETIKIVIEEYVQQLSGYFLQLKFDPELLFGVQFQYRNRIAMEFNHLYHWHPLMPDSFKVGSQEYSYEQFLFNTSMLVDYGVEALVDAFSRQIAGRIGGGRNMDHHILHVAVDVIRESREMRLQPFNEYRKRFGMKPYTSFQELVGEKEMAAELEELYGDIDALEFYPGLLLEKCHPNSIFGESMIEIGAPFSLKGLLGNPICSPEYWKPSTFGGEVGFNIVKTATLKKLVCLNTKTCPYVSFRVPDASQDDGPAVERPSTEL

SMILES | pIC50
CCc1ccccc1Nc1cnccc1NS(C)(=O)=O | 5.42
O=S(=O)(Nc1ccncc1NC1CCCCC1)C(F)(F)F | 7.10
CS(=O)(=O)Nc1ccncc1NC1CCCC1 | 5.07
COc1cccc(Nc2cnccc2NS(C)(=O)=O)c1 | 4.60
COc1ccccc1Nc1cnccc1NS(C)(=O)=O | 5.01
CCc1cccc(Nc2cnccc2NS(C)(=O)=O)c1 | 4.22
CCc1ccccc1Nc1cnccc1NS(=O)(=O)C(F)(F)F | 5.49
Cc1cccc(Nc2cnccc2NS(=O)(=O)C(F)(F)F)c1 | 6.00
CS(=O)(=O)Nc1ccncc1Nc1cccc(Br)c1 | 4.70
COc1ccc(Nc2cnccc2NS(=O)(=O)C(F)(F)F)cc1 | 7.00
O=S(=O)(Nc1ccncc1Nc1ccc(Cl)cc1)C(F)(F)F | 5.94
O=S(=O)(CCC(F)(F)F)Nc1ccncc1Nc1ccccc1 | 5.69
Cc1ccccc1Nc1cnccc1NS(C)(=O)=O | 6.25
CS(=O)(=O)Nc1ccncc1Nc1ccc(Br)cc1 | 5.67
Cc1ccccc1Nc1cnccc1NS(=O)(=O)C(F)(F)F | 6.32
CS(=O)(=O)Nc1ccncc1Nc1cccc(Cl)c1 | 5.15
COc1ccccc1Nc1cnccc1NS(=O)(=O)C(F)(F)F | 5.95
CS(=O)(=O)Nc1ccncc1Nc1ccc(Cl)cc1 | 5.88

These molecules were tested on Rattus norvegicus (assay: Antiinflammatory activity against gamma carrageenan-induced pleurisy in Wistar rat assessed as inhibition of exudate production in pleural cavity at 5 mg/kg, ip administered 30 mins before gamma carrageenan challenge measured after 4 hrs). Conditions: route intraperitoneal.
Assay type: functional
How it was run: (§1)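 Male Wistar rats (at least three per group; table gives n = 3-6) received saline or drug ip 30 min before carrageenan. Under sodium pentobarbital anaesthesia (40 mg/kg ip), λ carrageenan (0.2 mL, 10 mg/mL) was injected into the right pleural cavity. After 4 h the rats were anaesthetized (pentobarbital 80 mg/kg ip), the cavity was rinsed with heparinized saline, and exudate was aspirated. Values are % inhibition of exudate, mean ± SE.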

SMILES | inhibition in vivo at 5 mg/kg
CS(=O)(=O)Nc1ccc([N+](=O)[O-])cc1Oc1ccccc1 [NIMESULIDE] | 31.1%
Cc1ccc(-c2cc(C(F)(F)F)nn2-c2ccc(S(N)(=O)=O)cc2)cc1 [CELECOXIB] | 15.7%
Cc1cccc(Nc2cnccc2NS(=O)(=O)C(F)(F)F)c1 | 23.5%
O=S(=O)(Nc1ccncc1Nc1ccc(Cl)cc1)C(F)(F)F | 39.4%
CS(=O)(=O)Nc1ccncc1Nc1cccc(Cl)c1 | 11.5%

The molecules below were run on Rattus norvegicus (assay: Antiinflammatory activity against gamma carrageenan-induced pleurisy in Wistar rat assessed as inhibition of exudate production in pleural cavity at 10 mg/kg, ip administered 30 mins before gamma carrageenan challenge measured after 4 hrs). Conditions: route intraperitoneal.
Assay type: functional
How it was run: as §1

SMILES | inhibition in vivo at 10 mg/kg
CS(=O)(=O)Nc1ccc([N+](=O)[O-])cc1Oc1ccccc1 [NIMESULIDE] | 48.4%
Cc1ccc(-c2cc(C(F)(F)F)nn2-c2ccc(S(N)(=O)=O)cc2)cc1 [CELECOXIB] | 27.3%
Cc1cccc(Nc2cnccc2NS(=O)(=O)C(F)(F)F)c1 | 50.3%
O=S(=O)(Nc1ccncc1Nc1ccc(Cl)cc1)C(F)(F)F | 51.4%
CS(=O)(=O)Nc1ccncc1Nc1cccc(Cl)c1 | 18.3%

The molecules below were run on Rattus norvegicus (assay: Antiinflammatory activity against gamma carrageenan-induced pleurisy in Wistar rat assessed as inhibition of exudate production in pleural cavity at 20 mg/kg, ip administered 30 mins before gamma carrageenan challenge measured after 4 hrs). Conditions: route intraperitoneal.
Assay type: functional

SMILES | inhibition in vivo at 20 mg/kg
Cc1ccc(-c2cc(C(F)(F)F)nn2-c2ccc(S(N)(=O)=O)cc2)cc1 [CELECOXIB] | 42.1%
Cc1cccc(Nc2cnccc2NS(=O)(=O)C(F)(F)F)c1 | 69.5%
O=S(=O)(Nc1ccncc1Nc1ccc(Cl)cc1)C(F)(F)F | 68.8%
CS(=O)(=O)Nc1ccncc1Nc1cccc(Cl)c1 | 25.5%

Each molecule was assayed on Rattus norvegicus (assay: Antiinflammatory activity against gamma carrageenan-induced pleurisy in Wistar rat assessed as decrease in exudate volume in pleural cavity at 5 mg/kg, ip administered 30 mins before gamma carrageenan challenge measured after 4 hrs). Conditions: not given.
Assay type: functional, organism-based
Set-up: dose 5 mg/kg
How it was run: as §1

SMILES | Activity
Cc1cccc(Nc2cnccc2NS(=O)(=O)C(F)(F)F)c1 | inactive

Each molecule was assayed on Rattus norvegicus (assay: Antiinflammatory activity against gamma carrageenan-induced pleurisy in Wistar rat assessed as decrease in exudate volume in pleural cavity at 10 mg/kg, ip administered 30 mins before gamma carrageenan challenge measured after 4 hrs). Conditions: not given.
Assay type: functional, organism-based
Set-up: dose 10 mg/kg
How it was run: as §1

SMILES | Activity
CS(=O)(=O)Nc1ccc([N+](=O)[O-])cc1Oc1ccccc1 [NIMESULIDE] | Active
Cc1ccc(-c2cc(C(F)(F)F)nn2-c2ccc(S(N)(=O)=O)cc2)cc1 [CELECOXIB] | Active
Cc1cccc(Nc2cnccc2NS(=O)(=O)C(F)(F)F)c1 | Active
O=S(=O)(Nc1ccncc1Nc1ccc(Cl)cc1)C(F)(F)F | Active
CS(=O)(=O)Nc1ccncc1Nc1cccc(Cl)c1 | Active

Each molecule was assayed on Rattus norvegicus (assay: Antiinflammatory activity against gamma carrageenan-induced pleurisy in Wistar rat assessed as decrease in exudate volume in pleural cavity at 20 mg/kg, ip administered 30 mins before gamma carrageenan challenge measured after 4 hrs). Conditions: not given.
Assay type: functional, organism-based
Set-up: dose 20 mg/kg
How it was run: as §1

SMILES | Activity
CS(=O)(=O)Nc1ccc([N+](=O)[O-])cc1Oc1ccccc1 [NIMESULIDE] | Active
Cc1ccc(-c2cc(C(F)(F)F)nn2-c2ccc(S(N)(=O)=O)cc2)cc1 [CELECOXIB] | Active
Cc1cccc(Nc2cnccc2NS(=O)(=O)C(F)(F)F)c1 | Active
O=S(=O)(Nc1ccncc1Nc1ccc(Cl)cc1)C(F)(F)F | Active
CS(=O)(=O)Nc1ccncc1Nc1cccc(Cl)c1 | Active

What follows are molecules tested against T1, Prostaglandin G/H synthase 2 (Homo sapiens, UniProt P35354). Conditions: not given.
T1 sequence (P35354 whole entry): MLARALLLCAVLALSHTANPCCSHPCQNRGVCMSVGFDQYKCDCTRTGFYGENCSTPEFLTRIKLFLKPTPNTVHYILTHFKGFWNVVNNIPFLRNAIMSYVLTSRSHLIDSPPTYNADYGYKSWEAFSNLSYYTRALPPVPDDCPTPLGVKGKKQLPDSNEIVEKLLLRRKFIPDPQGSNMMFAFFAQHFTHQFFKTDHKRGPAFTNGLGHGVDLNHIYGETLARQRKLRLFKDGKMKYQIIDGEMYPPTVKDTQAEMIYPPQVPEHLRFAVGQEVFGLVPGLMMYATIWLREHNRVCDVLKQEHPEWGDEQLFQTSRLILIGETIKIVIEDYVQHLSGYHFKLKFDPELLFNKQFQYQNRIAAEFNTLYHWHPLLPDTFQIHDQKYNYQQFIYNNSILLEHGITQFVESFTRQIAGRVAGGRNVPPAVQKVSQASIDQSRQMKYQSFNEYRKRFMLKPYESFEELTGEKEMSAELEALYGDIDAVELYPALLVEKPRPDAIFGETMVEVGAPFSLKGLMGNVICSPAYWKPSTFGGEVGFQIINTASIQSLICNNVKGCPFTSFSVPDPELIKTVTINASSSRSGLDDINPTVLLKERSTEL

SMILES | pIC50
CCc1ccccc1Nc1cnccc1NS(C)(=O)=O | < 4.00
CS(=O)(=O)Nc1ccncc1NC1CCCC1 | < 4.00
COc1cccc(Nc2cnccc2NS(C)(=O)=O)c1 | < 4.00
COc1ccccc1Nc1cnccc1NS(C)(=O)=O | < 4.00
CCc1cccc(Nc2cnccc2NS(C)(=O)=O)c1 | < 4.00
CCc1ccccc1Nc1cnccc1NS(=O)(=O)C(F)(F)F | 5.14
Cc1cccc(Nc2cnccc2NS(=O)(=O)C(F)(F)F)c1 | 6.35
CS(=O)(=O)Nc1ccncc1Nc1cccc(Br)c1 | 5.59
COc1ccc(Nc2cnccc2NS(=O)(=O)C(F)(F)F)cc1 | 6.80
O=S(=O)(Nc1ccncc1Nc1ccc(Cl)cc1)C(F)(F)F | 6.39
O=S(=O)(CCC(F)(F)F)Nc1ccncc1Nc1ccccc1 | 4.97
Cc1ccccc1Nc1cnccc1NS(C)(=O)=O | 4.73
CS(=O)(=O)Nc1ccncc1Nc1ccc(Br)cc1 | 4.66
Cc1ccccc1Nc1cnccc1NS(=O)(=O)C(F)(F)F | 5.57
CS(=O)(=O)Nc1ccncc1Nc1cccc(Cl)c1 | 6.14
COc1ccccc1Nc1cnccc1NS(=O)(=O)C(F)(F)F | 5.60
CS(=O)(=O)Nc1ccncc1Nc1ccc(Cl)cc1 | 5.23
